One data set concerns Aspergillus niger. Description: Antifungal activity. The conditions noted are these: read-out: MIC, A. niger. Type of data set: cell-based. In short, it runs like this:
(§1)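 Run by the poison food technique against Aspergillus niger and Aspergillus flavus. Fluconazole was the reference drug.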

In data set [1] the test system is Pseudomonas aeruginosa (MTCC 741). Description: Antibacterial activity. The data set is classed as cell-based. The conditions noted are these: for MIC: Pseudomonas aeruginosa, MTCC741, read-out: MIC, P. aeruginosa. In short, it runs like this:
(§2)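 Screened by a standard method against S. aureus MTCC 96, B. subtilis MTCC 121, E. coli MTCC 1652 and P. aeruginosa MTCC 741. Ciprofloxacin was the reference antibiotic. Only compounds active at 100 μg/mL went on to MIC determination.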

For data set [2], the system named is Staphylococcus aureus (MTCC 96). Description: Antibacterial activity. Type of data set: cell-based. As to conditions: MTCC96, read-out: MIC, S. aureus. In short, it runs like this: as §2
Data set [3] concerns tail immersion (hot water 55 °C). The experiment in a line: Central analgesic activity, tail immersion method. Type of data set: in vivo, Swiss albino mice. As to conditions: mice, mean ± SEM; for Central analgesic activity [tail immersion (reaction time in min)] 1 h: 1 h after the dosing; for Central analgesic activity [tail immersion (reaction time in min)] 2 h: 2 h after the dosing. In short, it runs like this:
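Used the same mice from the writhing test after a washout period. Each mouse was held in a restrainer and the protruding tail (up to 5 cm) was dipped in 55 °C water. Withdrawal time was recorded as reaction time at 1 h and 2 h post-dose. Data are mean ± SEM, analysed by ANOVA followed by Dunnett's t test.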

Data set [4] has as its system Bacillus subtilis (MTCC 121). Description: Antibacterial activity. Type of data set: cell-based. The conditions noted are these: MTCC121, read-out: MIC, B. subtilis. A digest of the protocol: as §2
For data set [5], the system named is carrageenan induced edema. The experiment in a line: Anti-inflammatory activity, carrageenan induced rat paw edema. The data set is classed as in vivo, Wistar rats. As to conditions: inhibition of edema, rats. A digest of the protocol: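 Used the Winter et al. paw oedema method in Wistar rats of either sex (160–200 g), housed six per cage and acclimatised 48 h. Percent inhibition of oedema was calculated at 1, 2, 3 and 4 h. Diclofenac served as the standard drug.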

The test system of data set [6] is acetic acid induced writhing. The experiment in a line: Peripheral analgesic activity, acetic acid induced writhing method. The conditions noted are these: mice; for Peripheral analgesic activity (writhing test) No. of writhing: mean ± SEM; for Peripheral analgesic activity (writhing test) % Protection: vs control group. The data set is classed as in vivo, Swiss Albino mice. In short, it runs like this:
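Writhing was induced with aqueous acetic acid in Swiss albino mice (20–30 g) of either sex, six per group. % Protection = (Wc − Wt)/Wc × 100, where Wc and Wt are the mean writhing counts of the control and test groups.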
In general terms: Writhing tests count abdominal constrictions after an irritant is injected.

Data set [7] concerns Escherichia coli (MTCC 1652). Description: Antibacterial activity. The data set is classed as cell-based. The conditions noted are these: for MIC: Escherichia coli, MTCC1652, read-out: MIC, E. coli. In short, it runs like this: as §2
The subject of a further data set is mucosal damage. Description: Acute ulcerogenic activity. Type of data set: in vivo, Albino rats. As to conditions: rats, mean ± SEM. In short, it runs like this: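 Conducted in Albino rats (160–200 g, housed six per cage, acclimatised 48 h) following Cioli et al. Gastric mucosal damage was scored at the end of the study. Ulcerogenic potential (severity index) came from comparing the mean score of each treated group with that of the control rats.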

Another data set has as its system Aspergillus flavus. The experiment in a line: Antifungal activity. The data set is classed as cell-based. As to conditions: read-out: MIC, A. flavus. A digest of the protocol:
as §1

Values after ≈ are worked out from the molar mass of the structure shown. Values joined by “and” are separate entries in the source; they are usually repeats but may differ in a detail not shown here. Equal entries are not always repeated.

Take `O=C1C(=Cc2cc3cc([N+](=O)[O-])ccc3nc2Cl)C=C(c2ccc3ccccc3c2)N1Cc1ccccc1` [Compound 7d, 1-Benzyl-3-[(2-chloro-6-nitroquinolin-3-yl)methylene]-5-(naphthalene-2-yl)-1H-pyrrol-2(3H)-one]: the minimal inhibitory concentration (MIC) in the data set with Aspergillus niger was 25 µg/mL (≈ 48.3 µM); in [1], over 100 µg/mL; in data set [2] it was 25 µg/mL (≈ 48.3 µM); in data set [4], 25 µg/mL (≈ 48.3 µM); in data set [7], 25 µg/mL (≈ 48.3 µM); in the data set with Aspergillus flavus, 50 µg/mL (≈ 96.5 µM). In addition, the “Central analgesic activity [tail immersion (reaction time in min)] 1 h” value in data set [3] was 3.2 ± 0.4^∗ min. Further, the “Central analgesic activity [tail immersion (reaction time in min)] 2 h” value in data set [3] worked out at 5.4 ± 1.9 min. Moreover, the “% Inhibition ± SEM After 1 h” value in data set [5] was 83 ± 0.06^∗∗ %. Moreover, the “% Inhibition ± SEM After 2 h” value in data set [5] is listed as 73 ± 0.15^∗∗ %. Besides, in data set [5], the “% Inhibition ± SEM After 3 h” value worked out at 66 ± 0.26%. In addition, in data set [6], the “Peripheral analgesic activity (writhing test) No. of writhing” value was 21.0 ± 10.0^∗. For the same compound, the “Peripheral analgesic activity (writhing test) % Protection” value in data set [6] turned out to be 50%. For the same compound, the “Ulcerogenic activity (severity index)” value in the data set with mucosal damage came out at 0.40 ± 0.32.
With `O=C1OC(c2ccc3ccccc3c2)=CC1=Cc1cc2cc([N+](=O)[O-])ccc2nc1Cl` [Compound 5d, 3-[(2-Chloro-6-nitroquinolin-3-yl)methylene]-5-(naphthalene-2-yl)furan-2(3H)-one], the MIC with Aspergillus niger was found to be 25 µg/mL (≈ 58.3 µM); in [1] it was 25 µg/mL (≈ 58.3 µM); in [2], 12.5 µg/mL (≈ 29.1 µM); in [4], 25 µg/mL (≈ 58.3 µM); in data set [7], 12.5 µg/mL (≈ 29.1 µM); in the data set on Aspergillus flavus, 25 µg/mL (≈ 58.3 µM). The “Central analgesic activity [tail immersion (reaction time in min)] 1 h” value in [3] was 4.4 min and 4.4 ± 0.6^∗∗ min. The “Central analgesic activity [tail immersion (reaction time in min)] 2 h” value in [3] was 6.5 min and 6.5 ± 0.2 ^∗ min. Besides, in [5], the “% Inhibition ± SEM After 1 h” value is 79 ± 0.12^∗∗ %. In addition, the “% Inhibition ± SEM After 2 h” value in data set [5] was 61 ± 0.15^∗∗ %. Besides, the “% Inhibition ± SEM After 3 h” value in data set [5] was 56 ± 0.25^∗ %. The “Peripheral analgesic activity (writhing test) No. of writhing” value in data set [6] was 6.0 ± 2.2^∗∗.
With `O=C(O)Cc1ccccc1Nc1c(Cl)cccc1Cl` [Diclofenac, diclofenac, reference compound], in data set [3], the “Central analgesic activity [tail immersion (reaction time in min)] 1 h” value was 8.2 ± 0.2^∗∗ min and the “Central analgesic activity [tail immersion (reaction time in min)] 2 h” value is recorded as 8.8 ± 0.2^∗∗ min. Also, in data set [5], the “% Inhibition ± SEM After 4 h” value stood at 92%. Besides, in data set [6], the “Peripheral analgesic activity (writhing test) No. of writhing” value was 4.2 ± 1.0^∗∗ and the “Peripheral analgesic activity (writhing test) % Protection” value turned out to be 90%. The “Ulcerogenic activity (severity index)” value with mucosal damage turned out to be 0.86 ± 0.28.
With `O=C1C(=Cc2cc3cc([N+](=O)[O-])ccc3nc2Cl)C=C(c2ccc(-c3ccccc3)cc2)N1Cc1ccccc1` [Compound 7h, 1-Benzyl-3-[(2-chloro-6-nitroquinolin-3-yl)methylene]-5-(biphenyl-4-yl)-1H-pyrrol-2(3H)-one], the MIC was 50 µg/mL (≈ 91.9 µM) in the data set on Aspergillus niger; 50 µg/mL (≈ 91.9 µM) in [1]; 25 µg/mL (≈ 46 µM) in data set [2]; over 100 µg/mL in data set [4]; 50 µg/mL (≈ 91.9 µM) in data set [7]; over 100 µg/mL with Aspergillus flavus. The “Central analgesic activity [tail immersion (reaction time in min)] 1 h” value in data set [3] was 5.5 min and 5.5 ± 0.3^∗∗ min. Besides, the “Central analgesic activity [tail immersion (reaction time in min)] 2 h” value in data set [3] was 6.4 min and 6.4 ± 0.3^∗ min. Besides, the “% Inhibition ± SEM After 1 h” value in [5] turned out to be 36 ± 0.13%. Moreover, in data set [5], the “% Inhibition ± SEM After 2 h” value is recorded as 65 ± 0.24^∗∗ %. The “% Inhibition ± SEM After 3 h” value in data set [5] was 58 ± 0.34^∗ %. Besides, the “Peripheral analgesic activity (writhing test) No. of writhing” value in data set [6] is on record as 10.4 ± 3.7^∗∗.
As to `Cc1ccc2nc(Cl)c(C=C3C=C(c4ccc(-c5ccccc5)cc4)N(Cc4ccccc4)C3=O)cc2c1` [Compound 7g, 1-Benzyl-3-[(2-chloro-6-methylquinolin-3-yl)methylene]-5-(biphenyl-4-yl)-1H-pyrrol-2(3H)-one], the MIC was 25 µg/mL (≈ 48.7 µM) in the data set on Aspergillus niger; over 100 µg/mL in data set [1]; 25 µg/mL (≈ 48.7 µM) in [2]; 50 µg/mL (≈ 97.5 µM) in data set [4]; over 100 µg/mL in data set [7]; 50 µg/mL (≈ 97.5 µM) in the data set with Aspergillus flavus. Besides, the “MIC, P. aeruginosa” value in [1] (P. aeruginosa (MTCC 741)) is on record as “did not show any inhibition”. Further, in data set [5], the “% Inhibition ± SEM After 1 h” value is listed as 69 ± 0.03^∗∗ %. In addition, in [5], the “% Inhibition ± SEM After 2 h” value was 54 ± 0.14^∗∗ %. Further, in data set [5], the “% Inhibition ± SEM After 3 h” value turned out to be 30 ± 0.20%. Moreover, the “% Inhibition ± SEM After 4 h” value in data set [5] was found to be 40 ± 0.16%. Also, the “MIC, E. coli” value in [7] (E. coli (MTCC 1652)) is “did not show any inhibition”.
For `Cc1ccc2nc(Cl)c(C=C3C=C(c4ccc5ccccc5c4)N(Cc4ccccc4)C3=O)cc2c1` [Compound 7c, 1-Benzyl-3-[(2-chloro-6-methylquinolin-3-yl)methylene]-5-(naphthalene-2-yl)-1H-pyrrol-2(3H)-one], the MIC in the data set with Aspergillus niger was 50 µg/mL (≈ 103 µM); in [1] it was over 100 µg/mL; in data set [2], 25 µg/mL (≈ 51.3 µM); in [4], 50 µg/mL (≈ 103 µM); in [7], 50 µg/mL (≈ 103 µM); with Aspergillus flavus, 25 µg/mL (≈ 51.3 µM). In addition, the “% Inhibition ± SEM After 1 h” value in [5] is reported as 78 ± 0.12^∗∗ %. In addition, the “% Inhibition ± SEM After 2 h” value in data set [5] is given as 71 ± 0.28^∗∗ %. In [5], the “% Inhibition ± SEM After 3 h” value is reported as 57 ± 0.25^∗ %. In addition, the “% Inhibition ± SEM After 4 h” value in data set [5] is 61 ± 0.21^∗∗ %.
As to `O=C1OC(c2ccc(-c3ccccc3)cc2)=CC1=Cc1cc2cc(Cl)ccc2nc1Cl` [Compound 5f, 3-[(2,6-Dichloroquinolin-3-yl)methylene]-5-(biphenyl-4-yl)furan-2(3H)-one], the MIC with Aspergillus niger was 25 µg/mL (≈ 56.3 µM); in data set [1], over 100 µg/mL; in data set [2], 12.5 µg/mL (≈ 28.1 µM); in [4] it was 25 µg/mL (≈ 56.3 µM); in data set [7], 50 µg/mL (≈ 113 µM); in the data set on Aspergillus flavus it was 25 µg/mL (≈ 56.3 µM). Also, the “% Inhibition ± SEM After 1 h” value in [5] was 63 ± 0.13^∗∗ %. Also, in data set [5], the “% Inhibition ± SEM After 2 h” value was 58 ± 0.21^∗∗ %. In addition, the “% Inhibition ± SEM After 3 h” value in [5] was 53 ± 0.17%. Besides, in data set [5], the “% Inhibition ± SEM After 4 h” value is on record as 58 ± 0.12^∗∗ %.
`O=C1NC(c2ccc(-c3ccccc3)cc2)=CC1=Cc1cc2ccccc2nc1Cl` [Compound 6e, 3-[(2-Chloroquinolin-3-yl)methylene]-5-(biphenyl-4-yl)-1H-pyrrol-2(3H)-one]: the MIC is 50 µg/mL (≈ 122 µM) in the data set on Aspergillus niger; 50 µg/mL (≈ 122 µM) in data set [1]; 12.5 µg/mL (≈ 30.6 µM) in data set [2]; 50 µg/mL (≈ 122 µM) in data set [4]; over 100 µg/mL in [7]; 25 µg/mL (≈ 61.1 µM) in the data set with Aspergillus flavus. In [5], the “% Inhibition ± SEM After 1 h” value is 38 ± 0.21%. Further, the “% Inhibition ± SEM After 2 h” value in data set [5] was 48 ± 0.21^∗∗ %. The “% Inhibition ± SEM After 3 h” value in [5] was determined as 44 ± 0.33%. Moreover, the “% Inhibition ± SEM After 4 h” value in data set [5] was 35 ± 0.32%.
With `O=C1NC(c2ccc(-c3ccccc3)cc2)=CC1=Cc1cc2cc(Cl)ccc2nc1Cl` [Compound 6f, 3-[(2,6-Dichloroquinolin-3-yl)methylene]-5-(biphenyl-4-yl)-1H-pyrrol-2(3H)-one], the minimal inhibitory concentration (MIC) came to 6.25 µg/mL (≈ 14.1 µM) in the data set on Aspergillus niger; 25 µg/mL (≈ 56.4 µM) in [1]; 6.25 µg/mL (≈ 14.1 µM) in [2]; 6.25 µg/mL (≈ 14.1 µM) in [4]; 50 µg/mL (≈ 113 µM) in data set [7]; 12.5 µg/mL (≈ 28.2 µM) in the data set on Aspergillus flavus. Also, the “% Inhibition ± SEM After 1 h” value in data set [5] is recorded as 48 ± 0.13%. Besides, the “% Inhibition ± SEM After 2 h” value in [5] is 63 ± 0.27^∗∗ %. The “% Inhibition ± SEM After 3 h” value in data set [5] stood at 25 ± 0.34%. The “% Inhibition ± SEM After 4 h” value in data set [5] was determined as 42 ± 0.20%.

By MIC is commonly meant the smallest concentration in the dilution series that meets the test's criterion for growth inhibition.

For the origin of these results see PMC5094435 (Saudi Pharmaceutical Journal : SPJ, 2015).
